# Screens as filed in PubChem BioAssay.
# A3A deaminase: inhibitors of human APOBEC3A DNA deaminase | P31941 | recombinant A3A, FAM/TAMRA ssDNA deamination fluorescence | inhibition, % at 20 µM | actives 0.41% (n = 330,000);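 active means at least 40% inhibition at 20 µM here, with at most 30% in a related deaminase screen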;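 further: plate controls were A3A with DMSO for no effect and wells lacking A3A enzyme for full effect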
# ARFGAP1 inh: inhibits rat ARF GTPase activating protein 1; inhibition, % at 16.5 µM; Q62848; actives 0.26% (n = 360,000); Arfgap1-stimulated ARF1 GTP hydrolysis, GDP FP detection;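 active means inhibition above a per-plate limit, mean inhibition of low control wells plus 3 SD, cut at about 25% in these data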;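 further: 0% = DMSO wells with enzyme and 100% = wells lacking Arfgap1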
#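 Assay system: Rat Arfgap1 GAP domain (His6, aa 1-136), purified enzyme | Buffer or medium: HEPES 25 mM pH 7.5, NaCl 150 mM, MgCl2, DTT | Schedule: GTP hydrolysis reaction 2 h at 25 °C | Signal: FP of antibody-bound GDP Alexa 633 tracer, ex 620/em 688 nm | Measure: Percent inhibition of Arfgap1-stimulated GTP hydrolysis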
# A3G deaminase: blocks human APOBEC3G single-stranded DNA deamination; inhibition, % at 20 µM; actives 0.28% (n = 330,000); recombinant A3G, ssDNA deamination FAM/TAMRA fluorescence; Q9HC16;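 active means inhibition of at least 40% at 20 µM, with no more than 30% in the related APOBEC3A deaminase screen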;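 further: plate controls were DMSO wells with A3G for no effect and wells lacking A3G enzyme for full effect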
# Target sequence (Q9HC16 whole entry, looked up): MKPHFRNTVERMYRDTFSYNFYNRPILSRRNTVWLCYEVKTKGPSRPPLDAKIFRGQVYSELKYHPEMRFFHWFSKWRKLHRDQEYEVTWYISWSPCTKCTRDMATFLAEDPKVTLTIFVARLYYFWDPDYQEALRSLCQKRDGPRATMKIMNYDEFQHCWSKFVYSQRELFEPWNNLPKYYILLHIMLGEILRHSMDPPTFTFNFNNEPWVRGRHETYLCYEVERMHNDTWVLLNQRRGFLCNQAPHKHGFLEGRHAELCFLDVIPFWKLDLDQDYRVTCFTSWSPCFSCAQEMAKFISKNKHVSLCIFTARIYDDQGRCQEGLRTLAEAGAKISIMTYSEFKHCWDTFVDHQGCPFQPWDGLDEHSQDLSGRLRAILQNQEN
# ASAP1 inh: ASAP1 ArfGAP inhibition. Q9ULH1. ASAP1-stimulated ARF1 GTP hydrolysis, GDP FP detection. inhibition, % at 16.5 µM. actives 0.19% (n = 360,000). AID 624377; in the data active means inhibition above about 25%;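 further: 0% = vehicle with enzyme and substrate and 100% = no enzyme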
# C2C12 statin: suppression of simvastatin myotoxicity | C2C12 myotubes + simvastatin, ATP luminescence, 48 h; scaled: DMSO 0, geranylgeraniol control 100 | rescue of ATP level, % at 7.49 µM | actives 0.78% (n = 330,000) | AID 602340;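 active means mean ATP rescue above about 67%, or every replicate alone reaching that limit, limit read from the data, passing the limit was not always enough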;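 further: myotubes were challenged with 10 µM simvastatin during compound exposure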
# Mot1-301 SUMO: blocks SUMOylation pathway, rescuing yeast Mot1-301 growth | S. cerevisiae Mot1-301 growth rescue, ATP luminescence, 38.5C; percent above DMSO median, 100 means doubled | growth rescue, % at 18.8 µM | actives 1% (n = 320,000);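 active means every valid replicate shows activation above 250% relative to neutral control wells; inactive means the rest, any valid replicate at or below 250%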;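 further: OY570 slx delta 5 strain wells were the positive control but not used for scaling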
# Yeast Mot1 SUMO: inhibits SUMO pathway, affecting Mot1-301 yeast growth | growth activity, percent, % at 42 µM | 2,300 tested, under 10 active | shares compounds with Mot1-301 SUMO | S. cerevisiae Mot1-301 galactose growth, ATP luminescence, 24 h; -100 = growth of slx-deleted rescue strain;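 active means Signal drops as the depositor expects, and the fitted half-maximal dose is no more than ten times the top valid tested dose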;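 further: more negative values mean stronger growth rescue toward the control strain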
# Starred values were filed as active, the others as inactive; x = no result given; + = active, no number; [ ] = dose if it differs, or a comment. Hits are enriched below; roughly 2.1% of the tested compounds scored in any of these assays.
SMILES,A3A deaminase,ARFGAP1 inh,A3G deaminase,ASAP1 inh,C2C12 statin,Mot1-301 SUMO,Yeast Mot1 SUMO
CC(OC(=O)c1cnccn1)C(=O)c1ccccc1 (stereo not given),-1,10,-8,5,x,433*,0
S=C(Nc1ccccc1Cl)N1CCOCC1,-1,-1,-4,-11,x,651*,1
NC(=S)N/N=C/c1cccc(O)c1O,5,0,4,-1,x,630*,0
O=C(OCc1nnc(-c2ccccc2)o1)c1ccc([N+](=O)[O-])o1,-1,-12,-7,-2,21,743*,-1
O=C(Cc1ccc(Cl)cc1)Nc1cccc(S(=O)(=O)Nc2ccccc2F)c1,0,12,-2,11,x,8,x
CC(C)N(C(=S)Nc1cccc(S(=O)(=O)N(C)C)c1)c1ccccc1,-1,-7,7,5,-48,454*,1
COc1ccc(/C=C(/C#N)S(=O)(=O)c2ccc(C)cc2)cc1,-1,0,-2,22,6,+,0[21 µM]
Cc1nnsc1C(=O)N1CCC(CO)(Cc2ccccc2Cl)CC1,2,-5,0,5,4,+,1
COc1ccc(NC(=O)CSc2nccc(C)n2)cc1,7,10,2,10,113*,+,0
C[C@H]1CN([C@@H](C)CO)C(=O)Cc2cc(NS(=O)(=O)c3ccc(Cl)cc3)ccc2O[C@H]1CN(C)Cc1ccc(Cl)c(Cl)c1,x,x,x,x,29,x,x
O=S(=O)(Cc1ccc(Cl)cc1)N1CCN(Cc2ccc3c(c2)OCO3)CC1,-2,17,-7,4,1,5,x
CC1(C)CC(=O)C=C(Nc2cccc(F)c2)C1,-3,0,-8,-1,5,-9,x
Cc1ccc(NC(=O)COc2ccccc2C(=O)NCCN(C)C)cc1,-2,x,-2,x,x,800*,1
CCCCOc1ccc(/C=C/C(=O)Nc2ccc(C(N)=O)cc2)cc1,1,2,-2,13,2,-7,x
C[C@H](CO)N1C[C@H](C)[C@@H](CN(C)Cc2ccc3c(c2)OCO3)OCCCC[C@H](C)Oc2ccc(NC(=O)C3CCCCC3)cc2C1=O,x,x,x,x,5,x,x
CCCCn1c(SCC(=O)/C(C#N)=C(\C)N)nc2ccccc2c1=O,2,11,-4,-2,x,-9,x
Cc1ccc2c(C)c(C(=O)N(C)C(C)c3ccncn3)oc2c1C (stereo not given),-2,-4,-10,-10,-2,359*,0
COc1cccc(-n2nnc3c(=O)n(CC(=O)N4CCCc5ccccc54)cnc32)c1,-7,-4,-5,13,48,+,0
O=C(NCc1ccco1)c1ccccc1,3,11,4,-2,7,21,x
CN(C)c1ccc(-c2[nH][nH]c(=O)c2NC(=O)c2ccccn2)cc1,x,-11,x,9,18,x,x
COc1ccc(NC(=O)N[C@@H]2CC[C@@H](CCNC(=O)CCN3CCCCC3)O[C@H]2CO)cc1,x,x,x,x,0,x,x
CC(C)CCNC(=O)COC(=O)/C=C/c1ccc2ccccc2n1,0,5,-7,-2,1,-11,x
C[C@@H]1CN([C@@H](C)CO)C(=O)c2cc(NC(=O)c3ccccc3)ccc2O[C@@H](C)CCCCO[C@@H]1CN(C)Cc1ccc(C(F)(F)F)cc1,x,5,x,9,-3,x,x
CCCC(=O)Nc1ccc(Sc2ccc([N+](=O)[O-])cc2)cc1,-3,6,-6,12,11,374*,0
COc1cccc(S(=O)(=O)N[C@@H]2CC[C@H](CCNC(=O)Nc3cc(F)ccc3F)O[C@@H]2CO)c1,x,x,x,x,0,x,x
